Source: ChEMBL document CHEMBL3244414, “Structure-activity relationships among the O-acyl derivatives of leucomycin. Correlation of minimal inhibitory concentrations with binding to Escherichia coli ribosomes” (J Med Chem, 1977)
≈ marks a conversion by molar mass, not a printed value.

How the values were obtained:
Klebsiella pneumoniae = test: Antimicrobial activity against Klebsiella pneumoniae ATCC 10031 by agar dilution method; format: functional; settings: Klebsiella pneumoniae, ATCC 10031; read-out: MIC
Summary of the method: (§1)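 Read-out is the minimal inhibitory concentration, found by agar dilution against the named strain.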

Bacterial 70S ribosome = test: (§2) Displacement of [14C]erythromycin from Escherichia coli ribosomes after 30 mins by scintillation spectrometer analysis
Summary of the method: (§3)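 NH4Cl-washed E. coli ribosomes with [14C]erythromycin A and varied competitor concentrations in 0.01 M Tris-HCl pH 7.2, 0.1 M KCl, 0.004 M MgCl2, 0.01 M NH4Cl. Incubated 30 min at 24 °C, stopped by dilution in cold Tris/KCl/MgCl2 buffer, membrane-filtered, washed three times, dried, scintillation counted. Reports the concentration giving 50% inhibition of binding.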

[1] = biological target: Bacterial 70S ribosome (Bacteria) (UniProt P0A7V0+P60723+P0AG67+P0A7R5+P0A7R9+P0A7S3+P0A7S9+P0AG59+P0ADZ4+P0A7T3+P0AG63+P0A7T7+P0A7U3+P0A7U7+P68679+P0A7V3+P0A7V8+P0A7W1+P02358+P02359+P0A7W7+P0A7X3+P0A7J3+P0A7J7+P0AA10+P0ADY3+P02413+P0ADY7+P0AG44+P0C018+P0A7K6+P0A7L0+P0A7L3+P0AG48+P61175+P0ADZ0+P60624+P68919+P0A7L8+P0A7M2+P0A7M6+P60422+P0AG51+P0A7N1+P0A7M9+P0A7N4+P0A7N9+P0A7P5+P0A7Q1+Q2EEQ2+P0A7Q6+P60438+P62399+P0AG55+P0A7K2); test: as §2; summary of the method: as §3
Staphylococcus aureus = test: Antimicrobial activity against Staphylococcus aureus ATCC 6538P by agar dilution method; format: functional; settings: Staphylococcus aureus, ATCC 6538P; read-out: MIC; summary of the method: as §1
Bacillus spizizenii = test: Antimicrobial activity against Bacillus subtilis ATCC 6633 by agar dilution method; format: functional; settings: Bacillus spizizenii, ATCC 6633; read-out: MIC; summary of the method: as §1

Compound	MIC (Klebsiella pneumoniae) [µg/mL]	IC50 (Bacterial 70S ribosome) [µM]	pK50 [1]	MIC (Staphylococcus aureus) [µg/mL]	MIC (Bacillus spizizenii) [µg/mL]
CCC(=O)O[C@H]1/C=C/C=C/C[C@@H](C)OC(=O)C[C@@H](O)[C@H](OC)[C@@H](O[C@@H]2O[C@H](C)[C@@H](O[C@H]3C[C@@](C)(O)[C@@H](O)[C@H](C)O3)[C@H](N(C)C)[C@H]2O)[C@@H](CC=O)C[C@H]1C	100 (≈ 132 µM)	4	5.4	6.3 (≈ 8.31 µM)	3.1 (≈ 4.09 µM)
CCCC(=O)O[C@H]1[C@H](C)O[C@@H](O[C@H]2[C@H](N(C)C)[C@@H](O)[C@H](O[C@H]3[C@@H](CC=O)C[C@@H](C)[C@@H](OC(C)=O)/C=C/C=C/C[C@@H](C)OC(=O)C[C@@H](O)[C@@H]3OC)O[C@@H]2C)C[C@@]1(C)O	25 (≈ 30.7 µM)	0.9	6.1	1.6 (≈ 1.97 µM)	0.4 (≈ 0.491 µM)
CO[C@@H]1[C@@H](O[C@@H]2O[C@H](C)[C@@H](O[C@H]3C[C@@](C)(O)[C@@H](OC(C)=O)[C@H](C)O3)[C@H](N(C)C)[C@H]2O)[C@@H](CC=O)C[C@@H](C)[C@@H](OC(C)=O)/C=C/C=C/C[C@@H](C)OC(=O)C[C@H]1O	50 (≈ 63.6 µM)	2.1	5.7	6.3 (≈ 8.02 µM)	3.1 (≈ 3.94 µM)
CO[C@@H]1[C@@H](O[C@@H]2O[C@H](C)[C@@H](O[C@H]3C[C@@](C)(O)[C@@H](O)[C@H](C)O3)[C@H](N(C)C)[C@H]2O)[C@@H](CC=O)C[C@@H](C)[C@@H](OC(C)=O)/C=C/C=C/C[C@@H](C)OC(=O)C[C@H]1OC(C)=O	50 (≈ 63.6 µM)	6.3	5.2	3.1 (≈ 3.94 µM)	1.6 (≈ 2.04 µM)
CO[C@@H]1[C@@H](O[C@@H]2O[C@H](C)[C@@H](O[C@H]3C[C@@](C)(O)[C@@H](OC(=O)CC(C)C)[C@H](C)O3)[C@H](N(C)C)[C@H]2O)[C@@H](CC=O)C[C@@H](C)[C@@H](OC(=O)CCl)/C=C/C=C/C[C@@H](C)OC(=O)C[C@H]1OC(C)=O	50 (≈ 55.3 µM)	1.7	5.8	0.8 (≈ 0.884 µM)	0.4 (≈ 0.442 µM)
CO[C@@H]1[C@@H](O[C@@H]2O[C@H](C)[C@@H](O[C@H]3C[C@@](C)(O)[C@@H](O)[C@H](C)O3)[C@H](N(C)C)[C@H]2O)[C@@H](CC=O)C[C@@H](C)[C@@H](O)/C=C/C=C/C[C@@H](C)OC(=O)C[C@H]1OC(C)=O	100 (≈ 134 µM)	10.7	5	12.5 (≈ 16.8 µM)	6.3 (≈ 8.47 µM)
CCCC(=O)O[C@H]1[C@H](C)O[C@@H](O[C@H]2[C@H](N(C)C)[C@@H](O)[C@H](O[C@H]3[C@@H](CC=O)C[C@@H](C)[C@@H](OC(=O)C(Cl)Cl)/C=C/C=C/C[C@@H](C)OC(=O)C[C@@H](O)[C@@H]3OC)O[C@@H]2C)C[C@@]1(C)O	25 (≈ 28.3 µM)	1.3	5.9	1.6 (≈ 1.81 µM)	1.6 (≈ 1.81 µM)
CCCC(=O)O[C@H]1[C@H](C)O[C@@H](O[C@H]2[C@H](N(C)C)[C@@H](OC(C)=O)[C@H](O[C@H]3[C@@H](CC=O)C[C@@H](C)[C@@H](OC(C)=O)/C=C/C=C/C[C@@H](C)OC(=O)C[C@@H](O)[C@@H]3OC)O[C@@H]2C)C[C@@]1(C)O	100 (≈ 117 µM)	23.4	4.6	1.6 (≈ 1.87 µM)	0.8 (≈ 0.935 µM)
CO[C@@H]1[C@@H](O[C@@H]2O[C@H](C)[C@@H](O[C@H]3C[C@@](C)(O)[C@@H](OC(=O)CC(C)C)[C@H](C)O3)[C@H](N(C)C)[C@H]2O)[C@@H](CC=O)C[C@@H](C)[C@@H](OC(C)=O)/C=C/C=C/C[C@@H](C)OC(=O)C[C@H]1O	50 (≈ 60.4 µM)	1.1	6	1.6 (≈ 1.93 µM)	0.8 (≈ 0.966 µM)
CCCC(=O)O[C@H]1[C@H](C)O[C@@H](O[C@H]2[C@H](N(C)C)[C@@H](OC(C)=O)[C@H](O[C@H]3[C@@H](CC=O)C[C@@H](C)[C@@H](OC(C)=O)/C=C/C=C/C[C@@H](C)OC(=O)C[C@@H](OC(C)=O)[C@@H]3OC)O[C@@H]2C)C[C@@]1(C)O	100 (≈ 111 µM)	33.1	4.5	1.6 (≈ 1.78 µM)	1.6 (≈ 1.78 µM)
CO[C@@H]1[C@@H](O[C@@H]2O[C@H](C)[C@@H](O[C@H]3C[C@@](C)(O)[C@@H](OC(C)=O)[C@H](C)O3)[C@H](N(C)C)[C@H]2O)[C@@H](CC=O)C[C@@H](C)[C@@H](O)/C=C/C=C/C[C@@H](C)OC(=O)C[C@H]1OC(C)=O	100 (≈ 127 µM)	6.7	5.2	3.1 (≈ 3.94 µM)	6.3 (≈ 8.02 µM)
